A selection: hits, their analogues and other compounds. The true share with any hit is near 2.8%.
DENV2 CPE – protects cells from dengue virus 2 cytopathic effect; DENV2-infected cells, cytopathic effect rescue, plate reader; CPE inhibition, % at 9.99 µM; hit rate 1.7% among 350,000; in the data active means CPE inhibition above about 20%, passing the limit was not always enough; inconclusive means no clear call, values can overlap the other calls; tested in BHK-21 cells;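 further: 0% = median of neutral control wells and 100% = median of positive control wells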
E-selectin induc – E-selectin induction on HUVECs; P16581; HUVEC E-selectin immunofluorescence imaging; normalized: neutral wells 0, TNF-alpha wells 100; activation, % at 7.58 µM; hit rate 0.37% among 260,000;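 active means mean E-selectin-positive cell signal at least 10% of the positive control, reached in at least 60% of replicates, without over 20% cell loss; inconclusive means no rule given, readout overlaps actives, possibly toxicity-flagged; inactive means the rest, including those meeting only one limit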
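Assay system: HUVEC, human umbilical vein endothelial cells / Amount: 3,000 HUVEC/well / Controls: TNF-alpha positive control, DMSO neutral control / Compound dosing: single concentration / Medium: EGM-2 over gelatin coat / Evaluation: percent E-selectin-positive cells / Signal: immunofluorescence imaging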
SIRT5 inh – blocks human SIRT5 desuccinylation of peptide; Purified SirT5, succinyl-peptide AMC, trypsin-coupled fluorescence; inhibition, % at 15 µM; hit rate 1.1% among 330,000; AID 652115; in the data active means inhibition above about 15%; inconclusive means no clear call, values can overlap the other calls
Target sequence (Q9NXA8 whole entry, looked up): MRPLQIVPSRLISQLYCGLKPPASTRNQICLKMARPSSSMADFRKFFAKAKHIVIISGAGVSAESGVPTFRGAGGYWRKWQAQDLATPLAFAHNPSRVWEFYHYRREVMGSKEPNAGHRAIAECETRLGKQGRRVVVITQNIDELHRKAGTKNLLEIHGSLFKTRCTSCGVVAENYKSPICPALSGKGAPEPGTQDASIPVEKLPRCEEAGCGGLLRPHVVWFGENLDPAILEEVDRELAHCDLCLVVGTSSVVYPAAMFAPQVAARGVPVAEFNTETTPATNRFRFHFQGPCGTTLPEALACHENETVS
* hit, by the source's call; ? = inconclusive; / = no result shown.

SMILES	DENV2 CPE	E-selectin induc	SIRT5 inh
COc1ccc2c3c([nH]c2c1)[C@@H](CO)N(Cc1ccccn1)CC31CCN(C(=O)c2ccccn2)CC1	-5.0	-0.3	0.9
COCC(=O)N1CCCCN2[C@H](C1)[C@@H](c1ccc(C#Cc3cccnc3)cc1)[C@@H]2CO	23.5*	0.2	-12.8
COc1ccc(CN(C)C[C@H]2OCCCC[C@@H](C)Oc3ccc(NC(=O)CCC(F)(F)F)cc3C(=O)N([C@H](C)CO)C[C@H]2C)cc1	-1.1	0.1	2.0
CC(C)CC1NC(=O)c2ccccc2-n2c1nc1cc(F)ccc1c2=O (centres undefined)	9.3	-0.1	-3.8
C[C@@H]1CCCCO[C@H](CN(C)Cc2ccccc2)[C@@H](C)CN([C@H](C)CO)C(=O)c2cc(NC(=O)c3ccccc3)ccc2O1	0.4	6.2	-3.2
C[C@H]1CN([C@@H](C)CO)C(=O)Cc2cc(NC(=O)Nc3cccc4ccccc34)ccc2O[C@H]1CN(C)Cc1ccc(Cl)c(Cl)c1	10.1	-1.2	15.4*
O=C(C[N+]1(CC#Cc2ccccc2)CCCCC1)c1ccc(Cl)cc1	-3.4	1.3	-6.1
Cc1cccnc1NC(=O)c1ccc(S(=O)(=O)N2CCCC2)cc1	64.6*	/	-2.7
CCN(CC)CCCNC(CC(=O)Nc1cccc([N+](=O)[O-])c1)C(=O)O (centres undefined)	29.8*	/	-2.1
C[C@@H]1CN([C@H](C)CO)C(=O)Cc2cc(NC(=O)Nc3cccc4ccccc34)ccc2O[C@@H]1CN(C)C(=O)Nc1cccc2ccccc12	3.2	0.6	16.0*
Cc1cccc(CNC(=O)Cn2ccc3cc(S(=O)(=O)N4CCCCCC4)ccc32)c1	-1.4	/	-0.6
Cc1ccc(CNC(=O)c2cccc3c2C(=O)c2ccc(N4CCCCC4)cc2S3(=O)=O)cc1	/	0.1	/
CCNC(=O)[C@@H]1[C@@H](CO)[C@@H]2Cn3c(ccc(C4=CCCCC4)c3=O)[C@H]1N2Cc1ccncc1	-4.3	-0.1	-22.4
C[C@@H]1CCCCO[C@@H](CN(C)C(=O)Nc2ccc(F)cc2)[C@H](C)CN([C@@H](C)CO)C(=O)c2cc(NC(=O)c3ccncc3)ccc2O1	-1.4	-0.1	-0.6
COc1ccc2c3c([nH]c2c1)[C@H](CO)N(C(=O)Cc1ccccc1)CC31CN(C(=O)Cc2ccccc2)C1	-1.8	-0.2	-1.6
Cc1ccc(S(=O)(=O)N2CC[C@@H]3[C@H]2c2cc(-c4ccc(C#N)cc4)ccc2N[C@@H]3CO)cc1	24.3*	-0.8	/
COCCOC(=O)N1C(=O)[C@@]2(c3ccccc31)[C@H](C(=O)N1CCN(c3ncccn3)CC1)[C@H]1C(=O)O[C@H](c3ccccc3)[C@H](c3ccccc3)N1[C@@H]2c1ccccc1OCCO	5.6	/	15.6*
COCC(=O)N1CC2(C1)[C@@H](c1ccccc1)[C@@H](CO)N2C(=O)c1cccnc1	-8.8	0.0	-8.3
O=C(Nc1ccccc1)Nc1ccc2c(c1)[C@H]1C[C@@H](CC(=O)N3CCOCC3)O[C@H](CO)[C@H]1O2	4.8	0.1	/
COCC(=O)N1[C@H](CO)[C@@H](c2ccccc2-c2cccc(F)c2)[C@@H]1C#N	-5.1	-0.1	3.9
C[C@H]1CCCCO[C@@H](CN(C)Cc2ccc(C(F)(F)F)cc2)[C@@H](C)CN([C@@H](C)CO)C(=O)c2cc(NC(=O)CCC(F)(F)F)ccc2O1	-6.2	0.3	16.2*
COc1cccc(NC(=O)N(C)C[C@H]2Oc3cc(-c4ccccc4OC)ccc3S(=O)(=O)N([C@H](C)CO)C[C@H]2C)c1	-2.6	-0.1	3.2
C[C@@H]1CCCCO[C@@H](CN(C)C(=O)Nc2ccc3c(c2)OCO3)[C@@H](C)CN([C@@H](C)CO)C(=O)c2cc(NC(=O)Nc3ccc4c(c3)OCO4)ccc2O1	-2.3	-0.3	/
CNC[C@H]1OCCCC[C@@H](C)Oc2ccc(NC(=O)Nc3ccccc3)cc2C(=O)N([C@@H](C)CO)C[C@H]1C	-1.9	0.0	0.5
CCC(=O)Nc1ccc2c(c1)OC[C@H](C)N(Cc1cccc(F)c1)C[C@H](C)[C@@H](OC)CN(C)C2=O	-14.0	-0.1	3.4
SMILES	DENV2 CPE	E-selectin induc	SIRT5 inh
COCC#Cc1ccc2c(c1)O[C@@H](CN(C)S(=O)(=O)c1cccc(F)c1)[C@H](C)CN([C@H](C)CO)S2(=O)=O	?	0.0	1.9
COc1ccc(C#Cc2ccc([C@@H]3[C@@H](CO)N4CCCCN(C(=O)c5ccncc5)C[C@H]34)cc2)cc1	28.5*	-0.4	-0.8
C#Cc1ccc([C@H]2C=C(C(=O)NC3CC3)O[C@@H](OCc3ccc(CO)cc3)C2)cc1	0.5	/	-2.9
COc1ccc(CCNC(=O)C2CCC(=O)N(CCc3ccc(OC)cc3)C2)cc1 (centres undefined)	-2.2	/	3.8
COc1ccc(NC(=O)N(C)C[C@@H]2OCCCC[C@@H](C)Oc3ccc(NS(=O)(=O)c4ccccc4)cc3C(=O)N([C@H](C)CO)C[C@H]2C)cc1	-7.2	-0.1	0.8
O=c1oc2ccccc2c(Nc2cc3ccccc3cc2O)c1[N+](=O)[O-]	16.2	/	5.8

Assay outcomes from PubChem BioAssay.
